This passage reports inhibition results from ChEMBL document CHEMBL1781987, “Nobilamides A-H, long-acting transient receptor potential vanilloid-1 (TRPV1) antagonists from mollusk-associated bacteria” (J Med Chem, 2011).

Active and inactive are the calls of the source. No cut-off for these calls is given here. Bridge positions count the residues as written; N and C are the ends. Square brackets hold non-standard residues; d marks the D form. Peptide text beside a SMILES is read from it. * marks the point of attachment. d(aThr) = C[C@@H](O)[C@@H](N)C(=O)O; Dhb = C/C=C(\N)C(=O)O; Propionyl = CCC(=O)*

For assay [1], the target named is Transient receptor potential cation channel subfamily V member 1 (Mus musculus) (UniProt Q704Y3). In words: Antagonist activity at TRPV1 channel in C57B1 mouse dorsal root ganglion cells assessed as inhibition of capsaicin-induced calcium flux at 125 uM after 3 hrs by fluorometric analysis in presence of 5.6 ug/ml trafficking inhibitor brefeldin A. The assay is classed as functional, tissue-based. For orientation: Calcium assays in cells follow changes in intracellular calcium, usually with a dye or a luminescent sensor.
Sequence of Transient receptor potential cation channel subfamily V member 1 (Mus musculus) (Q704Y3 whole entry): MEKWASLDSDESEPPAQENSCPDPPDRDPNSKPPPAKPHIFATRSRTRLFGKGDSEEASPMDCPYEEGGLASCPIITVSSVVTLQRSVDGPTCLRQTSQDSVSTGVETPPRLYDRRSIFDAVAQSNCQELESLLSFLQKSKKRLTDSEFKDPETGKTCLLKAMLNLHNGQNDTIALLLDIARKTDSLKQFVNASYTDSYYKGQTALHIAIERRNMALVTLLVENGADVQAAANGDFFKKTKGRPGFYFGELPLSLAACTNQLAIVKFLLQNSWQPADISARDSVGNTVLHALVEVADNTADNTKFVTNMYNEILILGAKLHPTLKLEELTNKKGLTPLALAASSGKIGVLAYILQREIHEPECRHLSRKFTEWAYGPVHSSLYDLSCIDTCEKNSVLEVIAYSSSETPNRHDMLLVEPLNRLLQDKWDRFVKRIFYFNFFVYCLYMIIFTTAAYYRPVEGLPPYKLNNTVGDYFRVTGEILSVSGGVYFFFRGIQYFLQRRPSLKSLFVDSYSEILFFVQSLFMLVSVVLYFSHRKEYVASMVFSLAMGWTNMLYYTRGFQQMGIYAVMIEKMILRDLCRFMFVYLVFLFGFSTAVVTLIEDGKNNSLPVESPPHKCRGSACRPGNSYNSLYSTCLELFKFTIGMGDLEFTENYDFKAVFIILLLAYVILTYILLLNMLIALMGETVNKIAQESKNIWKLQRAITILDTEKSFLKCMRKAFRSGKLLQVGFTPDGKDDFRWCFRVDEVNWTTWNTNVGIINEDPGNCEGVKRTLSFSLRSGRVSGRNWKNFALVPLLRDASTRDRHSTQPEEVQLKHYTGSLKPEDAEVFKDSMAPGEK

Assay [2] has the same target. In words: Antagonist activity at TRPV1 channel in C57B1 mouse dorsal root ganglion cells assessed as inhibition of capsaicin-induced calcium flux at 125 uM after 5 mins by fluorometric analysis in presence of at 25 mM of KCl. The assay is classed as functional, tissue-based. The gist of the method:
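Mouse C57B1 cervical/lumbar DRG neurons, Fura-2 AM calcium imaging at 20–25°C, each neuron analysed separately. […] Final 25 or 100 mM KCl pulses check viability.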

Assay [3] has the same target. The assay can be described thus: Antagonist activity at TRPV1 channel in C57B1 mouse dorsal root ganglion cells assessed as inhibition of capsaicin-induced calcium flux at 125 uM after 3 hrs by fluorometric analysis in presence of 10 ug/ml translational inhibitor cycloheximide. Type of assay: functional, tissue-based.
Assay [4] has the same target. In words: Antagonist activity at TRPV1 channel in C57B1 mouse dorsal root ganglion cells assessed as inhibition of capsaicin-induced calcium flux at 125 uM after 3 hrs by fluorometric analysis. Type of assay: functional, tissue-based.
For assay [5] the target is unchanged. The assay can be described thus: Antagonist activity at TRPV1 channel in C57B1 mouse dorsal root ganglion cells assessed as inhibition of capsaicin-induced calcium flux at 125 uM after 3 hrs by fluorometric analysis in presence of 6.3 ug/ml transcriptional inhibitor actinomycin D. The assay is classed as functional, tissue-based.
Assay [6] deals with T1, Transient receptor potential cation channel subfamily V member 1 (Homo sapiens, UniProt Q8NER1). The note with it: HEK293, 375 uM.
T1 sequence (Q8NER1 whole entry): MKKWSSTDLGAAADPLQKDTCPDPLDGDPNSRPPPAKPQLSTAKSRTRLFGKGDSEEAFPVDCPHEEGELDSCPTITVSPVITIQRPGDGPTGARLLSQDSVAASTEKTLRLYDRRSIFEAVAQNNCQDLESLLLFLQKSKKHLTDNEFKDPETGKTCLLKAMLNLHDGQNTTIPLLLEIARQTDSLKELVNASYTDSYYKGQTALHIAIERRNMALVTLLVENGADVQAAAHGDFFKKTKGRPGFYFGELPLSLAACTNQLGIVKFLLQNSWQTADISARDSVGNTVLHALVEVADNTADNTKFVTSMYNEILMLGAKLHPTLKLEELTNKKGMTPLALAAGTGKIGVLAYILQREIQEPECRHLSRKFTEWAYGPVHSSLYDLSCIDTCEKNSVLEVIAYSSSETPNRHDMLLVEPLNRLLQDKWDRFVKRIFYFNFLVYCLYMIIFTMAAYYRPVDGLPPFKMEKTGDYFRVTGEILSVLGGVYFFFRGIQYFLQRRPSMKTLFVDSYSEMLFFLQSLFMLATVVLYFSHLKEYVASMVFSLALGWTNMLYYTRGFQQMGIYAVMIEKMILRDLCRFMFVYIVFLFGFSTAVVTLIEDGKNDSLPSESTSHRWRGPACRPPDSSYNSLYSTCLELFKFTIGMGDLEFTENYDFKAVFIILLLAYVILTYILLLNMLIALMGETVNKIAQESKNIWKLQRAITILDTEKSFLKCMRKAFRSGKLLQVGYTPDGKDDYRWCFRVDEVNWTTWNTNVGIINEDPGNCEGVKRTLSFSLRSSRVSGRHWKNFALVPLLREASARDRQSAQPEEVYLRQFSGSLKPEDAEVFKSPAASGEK
The target in assay [7] is T1, Transient receptor potential cation channel subfamily V member 1. In words: Antagonist activity at human TRPV1 expressed in human BEAS-2B cells assessed as inhibition of capsaicin-induced calcium flux at 25 to 1000 uM co-treated with 2.5 uM capsaicin measured after 30 mins by fluorometric analysis. The assay is classed as functional, cell-based. The gist of the method: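 BEAS-2B cells stably overexpressing human TRPV1, grown to confluence in LHC-9. Loaded 1 h at ~22°C in the dark with Fluo-4 reagent, then washed into LHC-9 with 1 mM probenecid and Trypan Red. […] Fluorescence followed 1 min; rate and ΔFmax versus capsaicin-only control.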

Assay [8] deals with Transient receptor potential cation channel subfamily V member 1 (Homo sapiens), Q8NER1 [F660A]. The assay can be described thus: Antagonist activity at human TRPV1 F660A mutant expressed in HEK293 cell assessed as inhibition of capsaicin-induced calcium flux at 375 uM for 30 mins before capsaicin challenge measured after 48 hrs by fluorometric analysis. The assay is classed as functional, cell-based. The gist of the method: (§1)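 HEK-293 cells on gelatin-coated plates transiently transfected with human TRPV1 mutant plasmid (200 ng/well, lipofection 4 h), then grown 48 h. Fluo-4 loaded at 37°C. […] Fluorescence read 1 min; initial rate (ΔF/sec) and ΔFmax compared with capsaicin-only control.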
Sequence of Transient receptor potential cation channel subfamily V member 1 (Homo sapiens), Q8NER1 [F660A] (Q8NER1 whole entry F660A): as the sequence (Q8NER1 whole entry) above, with F660A counted along it

Assay [9] relates to Transient receptor potential cation channel subfamily V member 1 (Homo sapiens), Q8NER1 [E600V]. The assay can be described thus: Antagonist activity at human TRPV1 E600V mutant expressed in HEK293 cell assessed as inhibition of capsaicin-induced calcium flux at 375 uM for 30 mins before capsaicin challenge measured after 48 hrs by fluorometric analysis. The assay is classed as functional, cell-based. The gist of the method: as §1
Sequence of Transient receptor potential cation channel subfamily V member 1 (Homo sapiens), Q8NER1 [E600V] (Q8NER1 whole entry E600V): as the sequence (Q8NER1 whole entry) above, with E600V counted along it

The test system of assay [10] is Transient receptor potential cation channel subfamily V member 1 (Homo sapiens), Q8NER1 [C578A]. In words: Antagonist activity at human TRPV1 C578A mutant expressed in HEK293 cell assessed as inhibition of capsaicin-induced calcium flux at 375 uM for 30 mins before capsaicin challenge measured after 48 hrs by fluorometric analysis. The assay is classed as functional, cell-based. The gist of the method: as §1
Sequence of Transient receptor potential cation channel subfamily V member 1 (Homo sapiens), Q8NER1 [C578A] (Q8NER1 whole entry C578A): as the sequence (Q8NER1 whole entry) above, with C578A counted along it

Assay [11] deals with T1, Transient receptor potential cation channel subfamily V member 1. The conditions noted are these: HEK293, 375 uM. This is another data set of the same source.
In assay [12] the test system is Transient receptor potential cation channel subfamily V member 1 (Homo sapiens), Q8NER1 [N604A]. In words: Antagonist activity at human TRPV1 N604A mutant expressed in HEK293 cell assessed as inhibition of capsaicin-induced calcium flux at 375 uM for 30 mins before capsaicin challenge measured after 48 hrs by fluorometric analysis. Type of assay: functional, cell-based. The gist of the method: as §1
Sequence of Transient receptor potential cation channel subfamily V member 1 (Homo sapiens), Q8NER1 [N604A] (Q8NER1 whole entry N604A): as the sequence (Q8NER1 whole entry) above, with N604A counted along it

In assay [13] the test system is Transient receptor potential cation channel subfamily V member 1 (Homo sapiens), Q8NER1 [C621A]. The assay can be described thus: Antagonist activity at human TRPV1 C621A mutant expressed in HEK293 cell assessed as inhibition of capsaicin-induced calcium flux at 375 uM for 30 mins before capsaicin challenge measured after 48 hrs by fluorometric analysis. Type of assay: functional, cell-based. The gist of the method: as §1
Sequence of Transient receptor potential cation channel subfamily V member 1 (Homo sapiens), Q8NER1 [C621A] (Q8NER1 whole entry C621A): as the sequence (Q8NER1 whole entry) above, with C621A counted along it

Assay [14] has as its system Transient receptor potential cation channel subfamily V member 1 (Homo sapiens), Q8NER1 [E649A]. In words: Antagonist activity at human TRPV1 E649A mutant expressed in HEK293 cell assessed as inhibition of capsaicin-induced calcium flux at 375 uM for 30 mins before capsaicin challenge measured after 48 hrs by fluorometric analysis. The assay is classed as functional, cell-based. The gist of the method: as §1

In assay [15] the target is T1, Transient receptor potential cation channel subfamily V member 1. The assay can be described thus: Antagonist activity at human TRPV1 expressed in human BEAS-2B cells assessed as inhibition of capsaicin-induced calcium flux at 25 to 1000 uM preincubated for 30 mins before 2.5 uM capsaicin challenge measured after 1 min by fluorometric analysis. The assay is classed as functional, cell-based. The gist of the method:
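Human TRPV1-expressing BEAS-2B cells loaded with Fluo-4 (1 h, ~22°C, dark), then washed into LHC-9 with 1 mM probenecid and Trypan Red containing compound. […] Ca2+ signal tracked 1 min; initial rate and ΔFmax relative to capsaicin-only cells.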

Assay [16] shares this target. The note with it: HEK293, 375 uM. This is another data set of the same source.

Sequence of Transient receptor potential cation channel subfamily V member 1 (Homo sapiens), Q8NER1 [E649A] (Q8NER1 whole entry E649A): as the sequence (Q8NER1 whole entry) above, with E649A counted along it

For the molecule `C/C=C(\NC(=O)[C@H](C)NC(=O)[C@@H](NC(=O)[C@H](NC(=O)[C@H](Cc1ccccc1)NC(=O)[C@@H](CC(C)C)NC(=O)[C@@H](Cc1ccccc1)NC(C)=O)[C@@H](C)O)C(C)C)C(=O)O` (Ac-[dF][dL]F[d(aThr)]VA[Dhb]-OH), the inhibition result in [1], in assay [3], in assay [4] and in assay [5] was “inactive” each time. In addition, the inhibition entry in assay [2] is “Active”.

Take `C/C=C(\NC(=O)[C@H](C)NC(=O)[C@@H](NC(=O)[C@H](NC(=O)[C@H](Cc1ccccc1)NC(=O)[C@@H](CC(C)C)NC(=O)[C@@H](Cc1ccccc1)NC(=O)CC)[C@@H](C)O)C(C)C)C(=O)O` (Propionyl-[dF][dL]F[d(aThr)]VA[Dhb]-OH): the inhibition entry in assay [6], in assay [8], in assay [10] and in [13] was “inactive” each time. For the same molecule, the inhibition entry in assay [7], in assay [9], in [11], in [12], in [14] and in [15] was “Active” throughout. Besides, in assay [16], the inhibition entry was “Active”.

For the molecule `C/C=C1\NC(=O)[C@H](C)NC(=O)[C@H](C(C)C)NC(=O)[C@H](NC(=O)[C@H](Cc2ccccc2)NC(=O)[C@@H](CC(C)C)NC(=O)[C@@H](Cc2ccccc2)NC(=O)CC)[C@@H](C)OC1=O` (Propionyl-[dF][dL]F[d(aThr)]VA[Dhb]; ester 4-C), the inhibition result in [7], in [9], in assay [12], in [14] and in assay [15] was “Active” throughout. Also, the inhibition result in assay [8], in assay [10] and in assay [13] was “inactive” in each case.
